Source: ChEMBL document CHEMBL1143670, “An adamantyl-substituted retinoid-derived molecule that inhibits cancer cell growth and angiogenesis by inducing apoptosis and binds to small heterodimer partner nuclear receptor: effects of modifying its carboxylate group on apoptosis, proliferation, and protein-tyrosine phosphatase activity” (J Med Chem, 2007)
pIC50: −log10 of the molar value. Active and inactive are the calls of the source. The rule behind the calls is not given here.

Legend:
[1] = Antiproliferative activity against HMVE cells; assay type: functional, cell-based; conditions: Homo sapiens
KG-1 [2] = assay: Growth inhibition of retinoid-resistant KG1 cells at 5 uM after 48 hrs; assay type: functional; conditions: Homo sapiens, KG-1, 48 h
In short: (§1)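 KG-1 cells grown in RPMI-1640 with 5% heat-inactivated FBS and gentamycin, seeded in 3 mL medium plus 5% FBS, incubated overnight. Compound then added in Me2SO (0.1% final), cells incubated for the stated time, harvested and counted by hemocytometer.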

[3] = Growth inhibition of retinoid-resistant H292 cells after 72 hrs; assay type: functional, cell-based; conditions: Homo sapiens, NCI-H292, 72 h
In short: (§2)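 Cells seeded at 2 × 10^3 per well for H292 and DU-145 (RPMI-1640, 10% FBS) or 4 × 10^3 for MDA-MB-231 (DMEM, 10% FBS), 37 °C, 6% CO2. After 24 h attachment, treated 72 h with compound in Me2SO (0.1% final); media and compound renewed at 48 h. Viable cells by MTS reduction; triplicates per concentration.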

[4] = Growth inhibition of primary HMVE cells after 72 hrs; assay type: functional, cell-based; conditions: Homo sapiens
In short: (§3)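 Primary HMVE cells, 1 × 10^4 per well in EGM-MV medium, incubated 1 h at 37 °C. Compound in Me2SO added, or Me2SO alone (0.5% final). After 72 h at 37 °C, cells detached with trypsin/EDTA and counted by hemocytometer; three replicates.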

HMVE [5] = assay: Induction of apoptosis in HMVE cells assessed as increase in oligonucleosome levels after 20 hrs by ELISA; assay type: functional, cell-based; conditions: Homo sapiens
In short: (§4)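 HMVE cells (6 × 10^4 per well) seeded in EGM-MV, incubated 6 h at 37 °C. Then treated 20 h with compound (10–500 nM), 1.0 µM doxorubicin or Me2SO (0.5% final). Cytoplasmic histone-associated DNA fragments in lysate supernatant measured by Cell Death Detection ELISA; triplicates.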

MDA-MB-231 [6] = assay: Growth inhibition of retinoid-resistant MDA-MB-231 cells after 72 hrs; assay type: functional, cell-based; conditions: Homo sapiens, MDA-MB-231, 72 h; in short: as §2
[7] = target: T1, Nuclear receptor subfamily 0 group B member 2 (Homo sapiens) (UniProt Q15466); assay: Displacement of [5,5'-3H2]AHPN from recombinant human GST-SHP partner nuclear orphan receptor at 50 uM
T1 sequence (whole entry): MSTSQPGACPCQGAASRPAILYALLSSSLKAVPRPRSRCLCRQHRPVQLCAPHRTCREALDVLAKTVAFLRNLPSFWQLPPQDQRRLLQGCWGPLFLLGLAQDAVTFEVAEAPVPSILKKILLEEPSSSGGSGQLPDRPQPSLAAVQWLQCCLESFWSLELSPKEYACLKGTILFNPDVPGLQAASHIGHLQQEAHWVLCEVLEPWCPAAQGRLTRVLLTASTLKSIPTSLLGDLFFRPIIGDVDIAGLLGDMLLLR
In short: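 GST–human SHP fusion (150–500 ng) on glutathione-Sepharose beads preincubated on ice 45 min with unlabeled compound (50 µM final) in 0.4 mL binding buffer. [5,5′-3H2]AHPN (5 nM final) then added for 2 h at 4 °C. Beads washed, counted by scintillation directly or after elution with 50 mM NaHCO3/1% SDS.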

HMVE [8] = assay: Inhibition of HMVE cell tubule formation in Matrigel after 18 hrs; assay type: functional, cell-based; conditions: Homo sapiens
In short: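 Trypsinized HMVE cells (5 × 10^4 per well in EGM-MV) plated on gelled Matrigel, held 1 h at 37 °C, then exposed 18 h at 37 °C to 0.25 or 1.0 µM compound or Me2SO (0.05% final). Total tube length measured from phase-contrast images, four random fields per well, three replicates.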

MDA-MB-231 [9] = assay: Induction of apoptosis in MDA-MB-231 cells at 1 uM after 96 hrs; assay type: functional, Homo sapiens
In short: (§5)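 Apoptotic cells scored by acridine orange staining. KG-1, HL-60R or MDA-MB-231 cells seeded in medium with 5% FBS, incubated overnight, then exposed to compound in Me2SO (0.1% final) for the stated time.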

KG-1 [10] = assay: Induction of apoptosis in retinoid-resistant KG1 cells at 5 uM after 48 hrs; assay type: functional, Homo sapiens; in short: as §5
[11] = Induction of apoptosis in HMVE cells at 0.5 uM after 20 hrs relative to adriamycin; assay type: functional, Homo sapiens; in short: as §4
MDA-MB-231 [12] = assay: Growth inhibition of retinoid-resistant MDA-MB-231 cells at 1 uM relative to control; assay type: functional; conditions: Homo sapiens; in short: as §2
DU-145 [13] = assay: Growth inhibition of retinoid-resistant DU145 cells after 72 hrs; assay type: functional, cell-based; conditions: Homo sapiens, DU-145, 72 h; in short: as §2
KG-1 [14] = assay: Induction of apoptosis in retinoid-resistant KG1 cells at 1 uM after 48 hrs; assay type: functional, Homo sapiens; in short: as §5
KG-1 [15] = assay: Inhibition of cell proliferation in retinoid-resistant KG1 cells at 1 uM after 48 hrs relative to control; assay type: functional; conditions: Homo sapiens, KG-1, 48 h; in short: as §1
[16] = Growth inhibition of retinoid-resistant H292 cells at 1 uM relative to control; assay type: functional; conditions: Homo sapiens, NCI-H292; in short: as §2
[17] = Inhibition of HMVE cell proliferation at 0.5 uM relative to control; assay type: functional; conditions: Homo sapiens
DU-145 [18] = assay: Growth inhibition of retinoid-resistant DU145 cells at 1 uM relative to control; assay type: functional; conditions: Homo sapiens; in short: as §2
HMVE [19] = assay: Inhibition of HMVE cell migration through Matrigel after 5 hrs; assay type: functional, cell-based; conditions: Homo sapiens
In short: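 Transwell inserts (8 µm pores) with undersides coated with Matrigel (30 µg/mL), blocked with 1% BSA. HMVE cells from 80% confluent cultures, released enzyme-free, were placed in inserts with compound (0.05–500 nM) or Me2SO (0.01% final). After 5 h at 37 °C, cells on underside fixed, stained with Diff-Quick and counted in three high-power fields per well; mean ± SD of three replicates.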

KG-1 [20] = assay: Inhibition of cell proliferation in retinoid-resistant KG1 cells after 48 hrs; assay type: functional, cell-based; conditions: Homo sapiens, KG-1, 48 h; in short: as §1
MDA-MB-231 [21] = assay: Induction of apoptosis in retinoid-resistant MDA-MB-231 cells at 2 uM after 96 hrs; assay type: functional, Homo sapiens
[22] = Growth inhibition of primary HMVE cells at 1 uM after 72 hrs; assay type: functional; conditions: Homo sapiens; in short: as §3
[23] = target: Receptor-type tyrosine-protein phosphatase C, CD45 (Homo sapiens) (UniProt P08575); assay: Inhibition of CD45 PTP at 10 uM relative to control by fluorescence spectrometry
Receptor-type tyrosine-protein phosphatase C, CD45 (Homo sapiens), sequence (P08575 whole entry, looked up): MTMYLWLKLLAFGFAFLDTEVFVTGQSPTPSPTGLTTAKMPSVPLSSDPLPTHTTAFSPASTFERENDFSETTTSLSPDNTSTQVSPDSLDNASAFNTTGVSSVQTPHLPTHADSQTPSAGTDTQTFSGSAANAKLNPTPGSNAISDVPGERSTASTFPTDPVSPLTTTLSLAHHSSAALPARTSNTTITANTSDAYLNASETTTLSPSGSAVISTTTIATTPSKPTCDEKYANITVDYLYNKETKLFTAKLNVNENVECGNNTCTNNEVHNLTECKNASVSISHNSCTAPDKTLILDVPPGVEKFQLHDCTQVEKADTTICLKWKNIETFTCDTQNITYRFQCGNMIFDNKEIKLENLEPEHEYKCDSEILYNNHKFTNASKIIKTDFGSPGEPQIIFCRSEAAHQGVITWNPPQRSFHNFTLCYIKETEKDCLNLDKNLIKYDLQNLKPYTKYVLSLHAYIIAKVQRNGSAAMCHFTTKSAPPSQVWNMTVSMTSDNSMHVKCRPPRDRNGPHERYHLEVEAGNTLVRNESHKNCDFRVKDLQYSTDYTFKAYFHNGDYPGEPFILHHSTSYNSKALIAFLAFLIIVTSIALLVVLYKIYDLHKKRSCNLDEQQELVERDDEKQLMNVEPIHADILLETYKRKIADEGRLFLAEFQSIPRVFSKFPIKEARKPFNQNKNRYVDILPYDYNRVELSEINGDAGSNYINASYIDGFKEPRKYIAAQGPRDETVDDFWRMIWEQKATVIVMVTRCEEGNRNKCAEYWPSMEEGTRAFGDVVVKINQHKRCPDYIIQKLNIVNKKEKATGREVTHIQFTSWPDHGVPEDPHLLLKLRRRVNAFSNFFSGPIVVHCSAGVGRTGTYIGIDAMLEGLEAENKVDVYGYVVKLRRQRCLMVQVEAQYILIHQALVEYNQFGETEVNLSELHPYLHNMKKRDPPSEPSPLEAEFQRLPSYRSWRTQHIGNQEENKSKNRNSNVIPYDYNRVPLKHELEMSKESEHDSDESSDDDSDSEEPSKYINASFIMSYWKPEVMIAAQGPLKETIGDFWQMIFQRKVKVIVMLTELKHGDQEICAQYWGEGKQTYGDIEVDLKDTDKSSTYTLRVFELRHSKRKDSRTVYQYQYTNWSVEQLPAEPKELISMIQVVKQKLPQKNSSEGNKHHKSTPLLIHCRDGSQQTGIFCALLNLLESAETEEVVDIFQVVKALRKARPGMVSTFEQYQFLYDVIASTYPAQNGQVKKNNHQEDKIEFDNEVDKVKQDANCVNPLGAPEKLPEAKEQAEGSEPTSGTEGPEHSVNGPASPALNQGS

[24] = target: T2, Tyrosine-protein phosphatase non-receptor type 11 (Homo sapiens, UniProt Q06124); assay: Inhibition of SHP2 PTP by fluorescence spectroscopy
T2 sequence (Q06124 whole entry): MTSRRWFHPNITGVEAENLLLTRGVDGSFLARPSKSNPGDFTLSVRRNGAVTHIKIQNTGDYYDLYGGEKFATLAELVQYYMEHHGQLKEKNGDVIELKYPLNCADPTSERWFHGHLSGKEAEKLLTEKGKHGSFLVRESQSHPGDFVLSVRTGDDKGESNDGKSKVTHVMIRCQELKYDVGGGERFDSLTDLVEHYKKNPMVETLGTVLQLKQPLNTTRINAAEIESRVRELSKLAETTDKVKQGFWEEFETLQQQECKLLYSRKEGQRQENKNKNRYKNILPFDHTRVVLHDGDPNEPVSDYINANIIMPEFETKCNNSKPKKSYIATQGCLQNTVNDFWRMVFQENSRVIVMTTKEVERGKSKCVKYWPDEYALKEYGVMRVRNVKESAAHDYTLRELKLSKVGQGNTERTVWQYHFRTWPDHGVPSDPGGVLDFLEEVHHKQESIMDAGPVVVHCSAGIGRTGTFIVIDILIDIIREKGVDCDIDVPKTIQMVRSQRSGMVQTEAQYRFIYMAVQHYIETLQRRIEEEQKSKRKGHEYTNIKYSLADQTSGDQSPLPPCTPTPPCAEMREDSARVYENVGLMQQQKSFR

| pIC50 (MDA-MB-231 [6]) | Activity [7] | pIC50 (DU-145 [13]) | SMILES | inhibition at 5 µM (KG-1 [2]) | pIC50 [3] | Activity (KG-1 [10]) | inhibition at 1 µM (MDA-MB-231 [12]) | Activity (KG-1 [14]) | inhibition at 1 µM (KG-1 [15]) | inhibition at 1 µM [16] | inhibition at 1 µM (DU-145 [18]) | pIC50 (KG-1 [20]) | further results |
| --- | --- | --- | --- | --- | --- | --- | --- | --- | --- | --- | --- | --- | --- |
| 5.74 | 87% | 6.30 | O=C(O)/C=C/c1ccc(-c2ccc(O)c(C34CC5CC(CC(C5)C3)C4)c2)c(Cl)c1 | 67% | 6.40 | 55% | 32% | 30% | 44% | 79% | 76% | 6.52 | pIC50 [1]: 6.52; pIC50 [4]: 6.52; Activity (HMVE [5]): Dose-dependent effect; Activity (HMVE [8]): inactive; Activity (MDA-MB-231 [9]): 43%; Activity [11]: 64%; inhibition at 0.5 µM [17]: 60%; Activity (HMVE [19]): inactive |
| – | – | – | O=C(O)c1cccc2c(-c3ccc(O)c(C45CC6CC(CC(C6)C4)C5)c3)cccc12 | – | – | – | – | – | – | – | – | – | Activity (MDA-MB-231 [21]): 4% |
| 4.74 | 37% | 5.43 | O=C1NC(=O)/C(=C/c2ccc(-c3ccc(O)c(C45CC6CC(CC(C6)C4)C5)c3)c(Cl)c2)S1 | 41% | 5.44 | 10% | 0% | 8% | 28% | 17% | 17% | 4.85 | inhibition at 1 µM [22]: 30%; inhibition [23]: 53%; pIC50 [24]: 5.66 |
